Measured values published in ChEMBL document CHEMBL4765399, “Design, synthesis, and biological evaluation of 5-((8-methoxy-2-methylquinolin-4-yl)amino)-1H-indole-2-carbohydrazide derivatives as novel Nur77 modulators” (Eur J Med Chem, 2020).
Activity calls are given as the source filed them. The rule behind the calls is not given here.

Key:
HepG2 [1] = assay: Induction of apoptosis in human HepG2 cells assessed as live cells at 2 uM incubated for 12 hrs by Annexin V-FITC/PI staining based flow cytometry (reference value: 90.7 to 94%); assay type: functional
HepG2 [2] = assay: Induction of apoptosis in human HepG2 cells assessed as late apoptotic cells at 2 uM incubated for 12 hrs by Annexin V-FITC/PI staining based flow cytometry (reference value: 1.1 to 2.75%); assay type: functional
HepG2 [3] = assay: Induction of apoptosis in human HepG2 cells transfected with shNur77 assessed as increase in cleaved PARP level at 2 uM incubated for 12 hrs by Western blot analysis; assay type: functional, cell-based
How it was run: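 HepG2 carrying scrambled or Nur77 shRNA exposed to 2.0 µM for 12 h. RIPA lysates with protease/phosphatase inhibitors, 40-80 µg protein by BCA resolved on SDS-PAGE, moved to nitrocellulose, milk-blocked, probed overnight for PARP cleavage and Nur77 with HRP secondaries, chemiluminescent detection.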

SMMC-7721 [4] = assay: Antiproliferative activity against human SMMC-7721 cells assessed as reduction in cell viability incubated for 48 hrs by MTT assay; assay type: functional, cell-based; conditions: SMMC-7721, 48 h
How it was run: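 MTT assay after 48 h exposure at six concentrations, range chosen by cytotoxicity. Inhibition = (ODcontrol − ODtest)/ODcontrol × 100%; IC50 is the concentration halving OD versus untreated cells. Means ± SD of three independent determinations. HepG2 and SMMC-7721 grown in DMEM, QGY-7703 and LO2 in RPMI 1640, with 10% FBS at 37 °C.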

SMMC-7721 [5] = assay: Upregulation of Nur77 expression in human SMMC-7721 cells incubated for 6 hrs by Western blot analysis; assay type: functional, cell-based; conditions: dose 0.5-2 µM
How it was run: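 HepG2, QGY-7703 and SMMC-7721 cells treated with the indicated concentrations for 6 h. HepG2 also given 2.0 µM over a time course. Lysis in RIPA with protease and phosphatase inhibitors; 40-80 µg protein by SDS-PAGE, nitrocellulose transfer. Membranes blocked with 5% milk, primary antibody overnight, HRP secondary, chemiluminescence. GAPDH as loading control.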

HepG2 [6] = assay: Induction of morphological changes in human HepG2 cells assessed as cell shrinkage at 1 to 2 uM incubated for 6 to 12 hrs by phase contrast microscopic analysis; assay type: functional, cell-based; conditions: dose 1-2 µM, time 6-12 hrs
How it was run: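 HepG2 cells given graded concentrations; morphology monitored at set time points by phase-contrast optical microscopy.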

HepG2 [7] = assay: Induction of apoptosis in human HepG2 cells assessed as cleaved PARP expression at 2 uM pretreated with ER stress inhibitor, 4-PBA for 2 hrs followed by incubation with compound for 12 hrs by Western blot analysis; assay type: functional, cell-based
How it was run: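 HepG2 cells grown to confluence were pretreated 2 h with 2 mM 3-MA (autophagy inhibitor) or 2 mM 4-PBA (ER stress inhibitor), then exposed to compound for 12 h. Proteins (40–80 µg, RIPA lysate) were resolved by SDS-PAGE and blotted for PARP, cleaved caspase-3/-9, Bcl-2 and Bax, with chemiluminescent detection.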

[8] = molecular target: Nuclear receptor subfamily 4immunitygroup A member 1 (Homo sapiens, UniProt P22736); assay: Binding affinity to Nur77 ligand binding domain (unknown origin) assessed as dissociation constant by fluorescence titration based analysis
Nuclear receptor subfamily 4immunitygroup A member 1, sequence (P22736 whole entry, the tested form may be a part): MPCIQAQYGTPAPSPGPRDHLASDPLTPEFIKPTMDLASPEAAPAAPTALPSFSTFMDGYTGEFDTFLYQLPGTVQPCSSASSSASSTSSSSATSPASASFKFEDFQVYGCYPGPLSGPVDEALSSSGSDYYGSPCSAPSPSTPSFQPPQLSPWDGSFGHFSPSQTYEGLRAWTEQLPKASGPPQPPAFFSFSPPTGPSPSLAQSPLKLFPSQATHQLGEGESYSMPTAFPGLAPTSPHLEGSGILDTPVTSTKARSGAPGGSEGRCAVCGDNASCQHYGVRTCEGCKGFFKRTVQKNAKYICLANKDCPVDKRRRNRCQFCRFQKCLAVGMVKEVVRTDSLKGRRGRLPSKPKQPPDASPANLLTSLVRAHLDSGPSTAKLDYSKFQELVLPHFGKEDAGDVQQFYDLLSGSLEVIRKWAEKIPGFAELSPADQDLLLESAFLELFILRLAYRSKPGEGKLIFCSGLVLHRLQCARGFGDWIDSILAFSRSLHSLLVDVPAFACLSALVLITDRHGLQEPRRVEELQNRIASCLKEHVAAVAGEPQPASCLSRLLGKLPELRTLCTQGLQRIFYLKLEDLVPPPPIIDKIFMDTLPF
How it was run: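 Intrinsic tryptophan fluorescence quench: 1 μM Nur77-LBD titrated with 0–4 μM ligand in about 0.2 μM steps (20 points). After 30 min at room temperature, read at 25 °C, excitation 280 nm, emission 340 nm. KD fitted to a two-state 1:1 complex model.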

HepG2 [9] = assay: Antitumor activity against human HepG2 cells xenografted in BALB/c mouse assessed as tumor weight at 10 mg/kg/day, ip administered for 15 days (reference value: 0.86 +/- 0.18 g); assay type: functional; conditions: dose 20 mg/kg/day; time 15 day; in the assay text read “20 mg/kg/day” for “10 mg/kg/day”
How it was run: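 Subcutaneous flank xenograft of 5×10^6 HepG2 cells in 4-week-old male Balb/c nude mice. At about 100 mm³, 15 mice were randomized into three groups: vehicle, 10 or 20 mg/kg i.p. daily for 15 days. Tumor size was measured every day, and tumors were excised and weighed at the end.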

QGY-7703 = assay: Induction of apoptosis in human QGY-7703 cells assessed as increase in cleaved PARP level at 0.5 to 2 uM incubated for 12 hrs by Western blot analysis; assay type: functional, cell-based; conditions: dose 0.5-2 µM
How it was run: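 QGY-7703 (RPMI 1640, 10% FBS) and SMMC-7721 (DMEM) cells at 37 °C, 5% CO2, treated with graded concentrations for 12 h. RIPA lysates (40-80 µg protein) run on SDS-PAGE, transferred to nitrocellulose, immunoblotted for cleaved PARP; chemiluminescence read-out.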

HepG2 [10] = assay: Induction of autophagy in human HepG2 cells assessed as increase in Beclin 1 expression measured after 12 hrs by Western blot analysis; assay type: functional, cell-based; conditions: dose 0.5-2 µM
How it was run: (§1)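 HepG2, QGY-7703 and SMMC-7721 treated with graded concentrations for 12 h. Lysed in RIPA with inhibitors; 40-80 µg protein separated by SDS-PAGE, blotted to nitrocellulose, blocked 1 h in 5% milk, primary antibodies overnight (LC3, Beclin1, Bip, CHOP, TRB3), HRP secondaries, chemiluminescence.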

Mus musculus = assay: Induction of Nur77 expression in tumor tissue of BALB/c mouse xenografted with human HepG2 cells at 10 to 20 mg/kg/day, ip administered for 15 days by western blot analysis; conditions: dose 10-20 mg/kg/day, time 15.0 day
HepG2 [11] = assay: Antitumor activity against human HepG2 cells xenografted in BALB/c mouse assessed as induction of autophagy by measuring increase in Beclin1 level in tumor tissue at 10 to 20 mg/kg/day, ip administered for 15 days by western blot analysis; assay type: functional, organism-based; conditions: dose 10-20 mg/kg/day, time 15.0 day
How it was run: (§2)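 HepG2 cells (5×10^6) injected subcutaneously into flanks of 4-week-old male Balb/c nude mice. At about 100 mm³, 15 mice were randomized to vehicle, 10 or 20 mg/kg i.p. once daily for 15 days. Tumors were then excised for immunostaining of paraffin sections (5 μm) or for western blot.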

HepG2 [12] = assay: Induction of apoptosis in human HepG2 cells assessed as Bax/Bcl-2 ratio at 2 uM pretreated with ER stress inhibitor, 4-PBA for 2 hrs followed by incubation with compound for 12 hrs by Western blot analysis; assay type: functional, cell-based
HepG2 [13] = assay: Induction of endoplasmic reticulum stress in Nur77 […] human HepG2 cells assessed as TRB3 protein expression at 2 uM incubated for 12 hrs by Western blot analysis; assay type: functional, cell-based
How it was run: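 HepG2 and shNur77 HepG2 exposed to DMSO or 2.0 µM for 6 and 12 h; lysates immunoblotted for TRB3, Bip, CHOP and Nur77 (SDS-PAGE, nitrocellulose, overnight primary antibodies, HRP secondary, chemiluminescence).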

HepG2 [14] = assay: Antitumor activity against human HepG2 cells xenografted in BALB/c mouse assessed as induction of ER stress by measuring increase in CHOP level in tumor tissue at 10 to 20 mg/kg/day, ip administered for 15 days by western blot analysis; assay type: functional, organism-based; conditions: dose 10-20 mg/kg/day, time 15.0 day; how it was run: as §2
SMMC-7721 [15] = assay: Induction of autophagy in human SMMC-7721 cells assessed as increase in Beclin 1 expression measured at 12 hrs by Western blot analysis; assay type: functional, cell-based; conditions: dose 0.5-2 µM; how it was run: as §1

Question: `COc1cccc2c(Nc3ccc4[nH]c(C(=O)N/N=C/c5ccc(SC)cc5)cc4c3)cc(C)nc12` was tested. Which Activity (HepG2 [1]) did it give?
Answer: The Activity was 8.8%.

Question: What about the Activity (HepG2 [2]) of the same compound?
Answer: Its Activity is 55.6%.

Question: And the Activity (HepG2 [3])?
Answer: The Activity was “inactive”.

Question: And the IC50 (SMMC-7721 [4])?
Answer: Its IC50 is 1400 nM.

Question: And the Activity (SMMC-7721 [5])?
Answer: Its Activity is “Dose-dependent effect”.

Question: And the Activity (HepG2 [6])?
Answer: The Activity was “Active”.

Question: And the Activity (HepG2 [7])?
Answer: The Activity was “inactive”.

Question: What about the Kd [8] of the same compound?
Answer: The Kd was 1340 nM.

Question: And the Activity (HepG2 [9])?
Answer: Its Activity is 0.24 g.

Question: And the Activity (QGY-7703)?
Answer: The Activity was “Dose-dependent effect”.

Question: What about the Activity (HepG2 [10]) of the same compound?
Answer: Its Activity is “Dose-dependent effect”.

Question: And the Activity (Mus musculus)?
Answer: Its Activity is “Active”.

Question: And the Activity (HepG2 [11])?
Answer: The Activity was “Active”.

Question: What about the Activity (HepG2 [12]) of the same compound?
Answer: The Activity was “inactive”.

Question: What about the Activity (HepG2 [13]) of the same compound?
Answer: The Activity was “inactive”.

Question: And the Activity (HepG2 [14])?
Answer: The Activity was “Active”.

Question: And the Activity (SMMC-7721 [15])?
Answer: Its Activity is “Dose-dependent effect”.
